Each block holds one molecule with its values, some of them ahead of it.
Columns and labels:
[1] = Distribution coefficient, log D of the compound; format: physicochemical; details: octanol/water
Method in brief: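 logD was determined experimentally at pH 7.4.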

[2] = AUC in Han/Wistar rat at 3 mg/kg, po; format: ADME, organism-based; parameters: dose 3 mg/kg, route oral; details: plasma
Method in brief: (§1)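 Han-Wistar rats received a single oral dose of 3 mg/kg. Plasma Cmax is reported in ng/mL and AUC in ng h/mL.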

[3] = Cmax in Han/Wistar rat at 3 mg/kg, po; format: ADME, organism-based; parameters: dose 3 mg/kg, route oral; details: in vivo; method in brief: as §1

SMILES: CC1(C)Cc2nc(N3CCOc4ccc(-c5ccc(N)nn5)cc43)sc2C(=O)N1
logD [1]: 1.94
AUC [2]: 78 ng·h/mL
Cmax [3]: 14 ng/mL

SMILES: Cc1nn(CC(C)(C)O)c(C)c1-c1ccc2c(c1)N(c1nc3c(s1)C(=O)NC(C)(C)C3)CCO2
logD [1]: 2.3

SMILES: Cc1cc(C)c(Nc2ccc3c(c2)N(c2nc4c(s2)C(=O)NC(C)(C)C4)CCO3)nn1
logD [1]: 1.97

SMILES: Cc1ccc(Nc2ccc3c(c2)N(c2nc4c(s2)C(=O)NC(C)(C)C4)CCO3)nn1
logD [1]: 2.39
AUC [2]: 345 ng·h/mL
Cmax [3]: 105 ng/mL

SMILES: CN(C)c1ccc(-c2ccc3c(c2)N(c2nc4c(s2)C(=O)NC(C)(C)C4)CCO3)nn1
logD [1]: 2.61

SMILES: Cc1n[nH]c(C)c1-c1ccc2c(c1)N(c1nc3c(s1)C(=O)NC(C)(C)C3)CCO2
logD [1]: 3.04

SMILES: CCn1nc(C)c(-c2ccc3c(c2)N(c2nc4c(s2)C(=O)NC(C)(C)C4)CCO3)c1C
logD [1]: 3.57
AUC [2]: 591 ng·h/mL
Cmax [3]: 139 ng/mL

SMILES: Cc1nn(CCCN)cc1-c1ccc2c(c1)N(c1nc3c(s1)C(=O)NC(C)(C)C3)CCO2
logD [1]: 0.38

SMILES: CN1CCN(c2ccc(-c3ccc4c(c3)N(c3nc5c(s3)C(=O)NC(C)(C)C5)CCO4)nn2)CC1
logD [1]: 1.75

SMILES: CC1(C)Cc2nc(N3CCOc4ccc(Nc5ccc(N6CCNCC6)nn5)cc43)sc2C(=O)N1
logD [1]: 0.6

SMILES: Cc1nn(C)c(C)c1-c1ccc2c(c1)N(c1nc3c(s1)C(=O)NC(C)(C)C3)CCO2
logD [1]: 3.23

SMILES: COc1ccc(Nc2ccc3c(c2)N(c2nc4c(s2)C(=O)NC(C)(C)C4)CCO3)nn1
logD [1]: 2.74

SMILES: Cc1ccc(-c2ccc3c(c2)N(c2nc4c(s2)C(=O)NC(C)(C)C4)CCO3)nn1
logD [1]: 2.32

SMILES: CN1CCN(c2ccc(Nc3ccc4c(c3)N(c3nc5c(s3)C(=O)NC(C)(C)C5)CCO4)nn2)CC1
logD [1]: 1.76

SMILES: CC1(C)Cc2nc(N3CCOc4ccc(-c5ccc(N6CCNCC6)nn5)cc43)sc2C(=O)N1
logD [1]: 2.45

SMILES: CC1(C)Cc2nc(N3CCOc4ccc(Nc5ccc(-c6ccccc6)nn5)cc43)sc2C(=O)N1
logD [1]: 3.72

SMILES: COc1ccc(-c2ccc3c(c2)N(c2nc4c(s2)C(=O)NC(C)(C)C4)CCO3)nn1
logD [1]: 0.22

Continued, values first:

logD [1]: 3
SMILES: Cc1nn(C)cc1-c1ccc2c(c1)N(c1nc3c(s1)C(=O)NC(C)(C)C3)CCO2

logD [1]: 2.74
AUC [2]: 1000 ng·h/mL
Cmax [3]: 195 ng/mL
SMILES: CC(C)(O)Cn1cc(-c2ccc3c(c2)N(c2nc4c(s2)C(=O)NC(C)(C)C4)CCO3)cn1

logD [1]: 2.94
SMILES: CC1(C)Cc2nc(N3CCOc4ccc(-c5cnn(Cc6cccnc6)c5)cc43)sc2C(=O)N1

logD [1]: 2.19
AUC [2]: 495 ng·h/mL
Cmax [3]: 159 ng/mL
SMILES: COCC(O)Cn1cc(-c2ccc3c(c2)N(c2nc4c(s2)C(=O)NC(C)(C)C4)CCO3)cn1 (stereo unspecified)

logD [1]: 3.91
AUC [2]: 455 ng·h/mL
Cmax [3]: 103 ng/mL
SMILES: CC1(C)Cc2nc(N3CCOc4ccc(-c5cnn(Cc6ccccc6)c5)cc43)sc2C(=O)N1

logD [1]: 2.63
SMILES: Cn1cc(-c2ccc3c(c2)N(c2nc4c(s2)C(=O)NC(C)(C)C4)CCO3)cn1

logD [1]: 1.98
SMILES: Cn1ncc(-c2ccc3c(c2)N(c2nc4c(s2)C(=O)NC(C)(C)C4)CCO3)c1N

logD [1]: 2.68
SMILES: CC1(C)Cc2nc(N3CCOc4ccc(-c5cn[nH]c5)cc43)sc2C(=O)N1

AUC [2]: 807 ng·h/mL
Cmax [3]: 187 ng/mL
SMILES: COC[C@H](O)Cn1cc(-c2ccc3c(c2)N(c2nc4c(s2)C(=O)NC(C)(C)C4)CCO3)cn1

logD [1]: 2.73
SMILES: CCn1cc(-c2ccc3c(c2)N(c2nc4c(s2)C(=O)NC(C)(C)C4)CCO3)cn1

logD [1]: 1.16
SMILES: CC1(C)Cc2nc(N3CCOc4ccc(-c5cnn(CCN)c5)cc43)sc2C(=O)N1
